In ChEMBL document CHEMBL1121479, “Simple beta-lactam compounds derived from 6-aminopenicillanic acid” (1980):
In brackets after ≈: the same amount, converted by molar mass. Each block holds one compound with its values, some of them ahead of it.

Tests used:
Bacillus subtilis [1] = test: Evaluated for the minimum inhibitory concentration (MIC) which inhibits the growth of Bacillus subtilis ATCC 6051 (gram-positive); type: functional
How it was run: (§1)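 Agar dilution on trypticase soy agar plates holding sample or standard at 0 to 200 μg/mL agar. Solutions were made and diluted in Me₂SO or water. Each plate was inoculated twice with every organism using a Steers replicator and incubated 18 h at 37 °C. MIC was taken as the lowest level that inhibited growth.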

[2] = tested on: Staphylococcus epidermidis; test: Evaluated for the minimum inhibitory concentration (MIC) which inhibits the growth of Staphylococcus epidermidis ATCC 14990 (gram-positive); type: functional; how it was run: as §1
Enterobacter cloacae [3] = test: Evaluated for the minimum inhibitory concentration (MIC) which inhibits the growth of Enterobacter cloacae ATCC 13047 (gram-negative); type: functional; how it was run: as §1
Shigella sonnei [4] = test: Evaluated for the minimum inhibitory concentration (MIC) which inhibits the growth of Shigella sonnei ATCC 11060 (gram-negative); type: functional; how it was run: as §1
Proteus vulgaris [5] = test: Evaluated for the minimum inhibitory concentration (MIC) which inhibits the growth of Proteus vulgaris ATCC 6380 (gram-negative); type: functional; how it was run: as §1
Salmonella typhimurium [6] = test: Evaluated for the minimum inhibitory concentration (MIC) which inhibits the growth of Salmonella Typhimurium ATCC 13311 (gram-negative); type: functional, Salmonella enterica subsp. enterica serovar Typhimurium; conditions: Salmonella enterica; how it was run: as §1
Micrococcus luteus [7] = test: Evaluated for the minimum inhibitory concentration (MIC) which inhibits the growth of Sarcina lutea ATCC 9341 (gram-positive); type: functional; how it was run: as §1
Proteus mirabilis [8] = test: Evaluated for the minimum inhibitory concentration (MIC) which inhibits the growth of Proteus mirabilis MIT B-52 (gram-negative); type: functional; how it was run: as §1
Pseudomonas aeruginosa [9] = test: Evaluated for the minimum inhibitory concentration (MIC) which inhibits the growth of Pseudomonas aeruginosa ATCC 9721 (gram-negative); type: functional; how it was run: as §1
Klebsiella pneumoniae [10] = test: Evaluated for the minimum inhibitory concentration (MIC) which inhibits the growth of Klebsiella pneumoniae ATCC 27736 (gram-negative); type: functional; how it was run: as §1
Streptococcus pyogenes [11] = test: Evaluated for the minimum inhibitory concentration (MIC) which inhibits the growth of Streptococcus pyogenes ATCC 10389 (gram-positive); type: functional; how it was run: as §1
Serratia marcescens [12] = test: Evaluated for the minimum inhibitory concentration (MIC) which inhibits the growth of Serratia marcescens MIT B-43 (gram-negative); type: functional; how it was run: as §1
Staphylococcus aureus [13] = test: Evaluated for the minimum inhibitory concentration (MIC) which inhibits the growth of Staphylococcus aureus ATCC 25923 (gram-positive); type: functional; how it was run: as §1
Escherichia coli [14] = test: Evaluated for the minimum inhibitory concentration (MIC) which inhibits the growth of Escherichia coli ATCC 25922 (gram-negative); type: functional; how it was run: as §1
Klebsiella pneumoniae [15] = test: Evaluated for the minimum inhibitory concentration (MIC) which inhibits the growth of Klebsiella pneumoniae ATCC 27736; type: functional; how it was run: as §1
[16] = tested on: Staphylococcus epidermidis; test: Evaluated for the minimum inhibitory concentration (MIC) which inhibits the growth of Staphylococcus epidermidis ATCC 14990; type: functional; how it was run: as §1
Streptococcus pyogenes [17] = test: Evaluated for the minimum inhibitory concentration (MIC) which inhibits the growth of Streptococcus pyogenes ATCC 10389; type: functional; how it was run: as §1
Serratia marcescens [18] = test: Evaluated for the minimum inhibitory concentration (MIC) which inhibits the growth of Serratia marcescens MIT B-43; type: functional; how it was run: as §1
Bacillus subtilis [19] = test: Evaluated for the minimum inhibitory concentration (MIC) which inhibits the growth of Bacillus subtilis ATCC 6051; type: functional; how it was run: as §1
Staphylococcus aureus [20] = test: Evaluated for the minimum inhibitory concentration (MIC) which inhibits the growth of Staphylococcus aureus ATCC 25923; type: functional; how it was run: as §1
Shigella sonnei [21] = test: Evaluated for the minimum inhibitory concentration (MIC) which inhibits the growth of Shigella sonnei ATCC 11060; type: functional; how it was run: as §1
Proteus vulgaris [22] = test: Evaluated for the minimum inhibitory concentration (MIC) which inhibits the growth of Proteus vulgaris ATCC 6380; type: functional; how it was run: as §1
Enterobacter cloacae [23] = test: Evaluated for the minimum inhibitory concentration (MIC) which inhibits the growth of Enterobacter cloacae ATCC 13047; type: functional; how it was run: as §1
Escherichia coli [24] = test: Evaluated for the minimum inhibitory concentration (MIC) which inhibits the growth of Escherichia coli ATCC 25922; type: functional; how it was run: as §1
Pseudomonas aeruginosa [25] = test: Evaluated for the minimum inhibitory concentration (MIC) which inhibits the growth of Pseudomonas aeruginosa ATCC 9721.; type: functional; how it was run: as §1
Micrococcus luteus [26] = test: Evaluated for the minimum inhibitory concentration (MIC) which inhibits the growth of Sarcina lutea ATCC 9341; type: functional; how it was run: as §1
Salmonella typhimurium [27] = test: Evaluated for the minimum inhibitory concentration (MIC) which inhibits the growth of; type: functional, salmonella typhimurium a; conditions: Salmonella enterica; how it was run: as §1
Proteus mirabilis [28] = test: Evaluated for the minimum inhibitory concentration (MIC) which inhibits the growth of Proteus mirabilis MIT B-52; type: functional; how it was run: as §1

- MIC (Bacillus subtilis [1]): 25 µg/mL (≈ 144 µM)
- MIC [2]: > 100 µg/mL
- MIC (Enterobacter cloacae [3]): > 100 µg/mL
- MIC (Shigella sonnei [4]): > 100 µg/mL
- MIC (Proteus vulgaris [5]): > 100 µg/mL
- MIC (Salmonella typhimurium [6]): > 100 µg/mL
- MIC (Micrococcus luteus [7]): > 100 µg/mL
- MIC (Proteus mirabilis [8]): > 100 µg/mL
- MIC (Pseudomonas aeruginosa [9]): > 100 µg/mL
- MIC (Klebsiella pneumoniae [10]): > 100 µg/mL
- MIC (Streptococcus pyogenes [11]): > 100 µg/mL
- MIC (Serratia marcescens [12]): > 100 µg/mL
- MIC (Staphylococcus aureus [13]): > 100 µg/mL
- MIC (Escherichia coli [14]): > 100 µg/mL
SMILES: CC1(C)SC2CC(=O)N2C1O (stereo not drawn)

- MIC (Klebsiella pneumoniae [15]): > 100 µg/mL
- MIC [16]: > 100 µg/mL
- MIC (Streptococcus pyogenes [17]): > 100 µg/mL
- MIC (Serratia marcescens [18]): > 100 µg/mL
- MIC (Bacillus subtilis [19]): 100 µg/mL (≈ 571 µM)
- MIC (Staphylococcus aureus [20]): > 100 µg/mL
- MIC (Shigella sonnei [21]): > 100 µg/mL
- MIC (Proteus vulgaris [22]): > 100 µg/mL
- MIC (Enterobacter cloacae [23]): > 100 µg/mL
- MIC (Escherichia coli [24]): > 100 µg/mL
- MIC (Pseudomonas aeruginosa [25]): > 100 µg/mL
- MIC (Micrococcus luteus [26]): > 100 µg/mL
- MIC (Salmonella typhimurium [27]): > 100 µg/mL
- MIC (Proteus mirabilis [28]): > 100 µg/mL
SMILES: CC(C)(CO)SC1CC(=O)N1 (stereo not drawn)
